The values that follow come from ChEMBL document CHEMBL4390693, “New analogs of SYA013 as sigma-2 ligands with anticancer activity” (Bioorg Med Chem, 2019).

In test [1] the target is Sigma non-opioid intracellular receptor 1 (Homo sapiens, UniProt Q99720). Briefly: Displacement of [3H]-Pentazocine from sigma 1 receptor (unknown origin) expressed in HEK293T cell membranes.
The species named for test [2] is Homo sapiens. Briefly: Selectivity index, ratio of Ki for displacement of [3H]-Pentazocine from sigma 1 receptor (unknown origin) expressed in HEK293T cell membranes to KI for displacement of [3H]-DTG from sigma 2 receptor (unknown origin) expressed in HEK293T cell membranes. A digest of the protocol: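 Sigma-1 and sigma-2 binding was run by the NIMH Psychoactive Drug Screening Program. pKi is the mean of three independent experiments, each done at least in triplicate. The index is the ratio of the two receptor Ki values.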

Test [3] is described as follows: Displacement of [3H]-DTG from sigma 2 receptor (unknown origin) expressed in HEK293T cell membranes. Also on record: species or system Homo sapiens. Background: Displacement assays read how much labelled ligand stays bound in the presence of the test substance.
In test [4] the test system is MDA-MB-468. Briefly: Cytotoxicity against human MDA-MB-468 cells assessed as reduction in cell viability resazurin reagent based fluorescent assay. The test is classed as functional. Summed up: (§1)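 Cells seeded at 20,000 per well, attached overnight in experimental medium with 5% FBS at 37 °C, then exposed to varying concentrations of σ2 ligands in 1:9 DMSO/acetone (cisplatin in 0.9% saline) for 24, 48 or 72 h, with re-dosing every 24 h. Matched vehicle controls. Read-out is 0.02% resazurin for 2-3 h, fluorescence ex 560/em 590 nm, viability as % of control. IC50 from non-linear regression of log concentration.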
A general note: Alamar Blue is a resazurin reagent that responds to reducing activity.

In test [5] the test system is PANC-1. Briefly: Cytotoxicity against human PANC1 cells assessed as reduction in cell viability resazurin reagent based fluorescent assay. The test is classed as functional. A digest of the protocol: as §1
In test [6] the test system is MCF-10A. Briefly: Cytotoxicity against human MCF10A cells assessed as reduction in cell viability resazurin reagent based fluorescent assay. Summed up: as §1
The subject of test [7] is A549. Briefly: Cytotoxicity against human A549 cells assessed as reduction in cell viability resazurin reagent based fluorescent assay. It counts as functional. A digest of the protocol:
as §1

Test [8] concerns MDA-MB-231. Briefly: Cytotoxicity against human MDA-MB-231 cells assessed as reduction in cell viability incubated for 48 hrs by resazurin reagent based fluorescent assay. The test is classed as functional. Conditions: MDA-MB-231, 48 h. Summed up: as §1
In test [9] the test system is MIA PaCa-2. Briefly: Cytotoxicity against human MIAPaCa2 cells assessed as reduction in cell viability resazurin reagent based fluorescent assay. The test is classed as functional. A digest of the protocol: as §1
For test [10], the system named is MDA-MB-231. Briefly: Cytotoxicity against human MDA-MB-231 cells assessed as reduction in cell viability incubated for 24 hrs by resazurin reagent based fluorescent assay. The note with it: MDA-MB-231, 24 h. It counts as functional. Summed up:
as §1

Test [11] relates to MDA-MB-231. Briefly: Cytotoxicity against human MDA-MB-231 cells assessed as reduction in cell viability incubated for 72 hrs by resazurin reagent based fluorescent assay. It counts as functional. The note with it: MDA-MB-231, 72 h. A digest of the protocol:
as §1

In test [12] the test system is PC-3. Briefly: Cytotoxicity against human PC3 cells assessed as reduction in cell viability resazurin reagent based fluorescent assay. It counts as functional. A digest of the protocol:
as §1

Test [13] relates to HEK293. Briefly: Cytotoxicity against HEK293 cells assessed as reduction in cell viability incubated for 72 hrs by resazurin reagent based fluorescent assay. Conditions: Homo sapiens, HEK293, 72 h. A digest of the protocol:
as §1

Sequence of Sigma non-opioid intracellular receptor 1 (Q99720 whole entry): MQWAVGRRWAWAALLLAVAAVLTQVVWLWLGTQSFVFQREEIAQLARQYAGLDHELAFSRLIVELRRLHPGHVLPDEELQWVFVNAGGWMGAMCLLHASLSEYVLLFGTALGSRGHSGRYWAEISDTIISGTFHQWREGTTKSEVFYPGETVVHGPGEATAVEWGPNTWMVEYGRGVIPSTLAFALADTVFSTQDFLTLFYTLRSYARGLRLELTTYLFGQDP

With `O=C1c2ccc(Cl)cc2CC1CCN1CCCN(c2ccc(Cl)cc2)CC1` (stereo not drawn), the affinity in test [1], expressed as Ki, was 26 nM. The Ratio Ki in test [2] was 1.4. In [3], the Ki stood at 19 nM and the negative logarithm of the Ki (pKi) is 7.72.

On to `O=C1C(CCN2CCCN(c3ccc(Cl)cc3)CC2)=Cc2cc(F)ccc21`, for which the affinity in [1] corresponds to a Ki of 78 nM. Moreover, in test [2], the Ratio Ki came to 3.9. In [3], this compound gave a Ki of 20 nM and a pKi of 7.7.

`O=C1C(CCN2CCCN(c3ccc(Cl)cc3)CC2)=Cc2cc(Cl)ccc21` registered a Ki in test [1] of 4.9 nM. Besides, in [2], the Ratio Ki was found to be 0.4. In addition, in test [3], the affinity, expressed as Ki, was 13 nM and the pKi worked out at 7.9.

In [1], `O=C1c2ccc(Cl)cc2CC1CCN1CCN(c2ccc(Cl)cc2)CC1` (stereo not drawn) yielded a Ki of 21 nM. Besides, the Ratio Ki in test [2] amounted to 1.2. In [3], this compound returned a Ki of 18 nM and a pKi of 7.74.

For the compound `O=C(CCCN1CCCN(c2ccc(Cl)cc2)CC1)c1ccc(F)cc1`, the IC50 in test [4] was 5000 nM; in [5], 400 nM; in test [6], 22000 nM; in test [7], 6200 nM; in [8] it was 18000 nM; in test [9], 2000 nM. Also, the IC50 turned out to be 36000 nM in test [10], 15000 nM in test [11] and 8200 nM in test [12].

Turning to `O=C1c2ccccc2CC1CCN1CCCN(c2ccc(Cl)cc2)CC1` (stereo not drawn), the Ki stood at 21 nM in [1] and 4.4 nM in [3]. In test [2], the Ratio Ki is 4.8.

With `Fc1ccc2c(c1)CC(CCN1CCCN(c3ccccn3)CC1)C2` (stereo not drawn), the figures for the Ki in [1] and in test [3] were 22 nM and 1.4 nM, respectively. Further, the Ratio Ki in test [2] is 15.7. This compound returned a pKi in test [3] of 8.85.

On to `O/N=C(\CCCN1CCCN(c2ccc(Cl)cc2)CC1)c1ccc(F)cc1`, for which the Ki in [1] was determined as 5.1 nM; in test [3] it was 3.5 nM. Moreover, the IC50 in test [4] turned out to be 4000 nM; in [5], 140 nM; in test [6], 20000 nM; in [7], 5800 nM; in test [8], 8000 nM; in test [9], 1500 nM. Further, the results for the IC50 in [10], in test [11] and in [12] were 17000 nM, 7000 nM and 6900 nM, respectively. In addition, in [2], the Ratio Ki amounted to 1.5. Moreover, the pKi in test [3] is given as 8.46.

`O/N=C1/c2ccc(F)cc2CC1CCN1CCCN(c2ccc(Cl)cc2)CC1` (stereo not drawn): the Ki in test [1] is 277 nM; in test [3], 407 nM. For the same compound, the IC50 in test [5] is 76000 nM; in test [7], > 200000 nM; in [8], 8000 nM; in [9], 10000 nM. Besides, the Ratio Ki in [2] stood at 0.7. In [3], this compound registered a negative logarithm of the Ki (pKi) of 6.4.

Regarding `O=C1c2ccc(F)cc2CC1CCN1CCCN(c2ccc(Cl)cc2)CC1` (stereo not drawn), the Ki in test [1] was determined as 63 nM; in [3], 0.6 nM. In [2], the Ratio Ki stood at 105. The compound also came in with a pKi in [3] of 9.22. Moreover, the IC50 in test [13] amounted to 41300 nM; in test [8] it was 23500 nM; in [10], 33600 nM; in [11], 20100 nM.

As for `O=C1c2ccc(F)cc2CC1CCN1CCCN(c2ccccn2)CC1` (stereo not drawn), the results for the Ki in test [1] and in test [3] were 44 nM and 1.8 nM, respectively. The Ratio Ki in test [2] stood at 24.4. Besides, in test [3], the pKi was found to be 8.75.

Turning to `O=C1c2ccc(F)cc2CC1CCN1CCCN(c2ccc(Cl)cn2)CC1` (stereo not drawn), the results for the Ki in test [1] and in [3] were 16 nM and 0.7 nM, respectively. Besides, the IC50 in [5] stood at 51000 nM; in test [7] it was 52000 nM; in test [8], 58000 nM; in [9], 42000 nM. Besides, in [2], the Ratio Ki came out at 22.9. Also, the pKi in test [3] was 9.13.

Broadly, the Ki is the dissociation constant of the complex between target and ligand, obtained from inhibition or displacement. The low end stands for a stronger hold on the target, the high end for a looser hold on the target. A word on the pKi: it is −log10 of the Ki, conventionally taken in molar units. Higher therefore signals a small Ki. As a reminder, the IC50 is the concentration needed to halve the response being measured.
